bCat nuc transl: beta-catenin nuclear translocation modulation | nuclear translocation activity, % at 5 µM | 190,000 compounds, 0.3% hits | HeLa beta-catenin nuclear translocation, immunofluorescence imaging | AID 1665;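 active = nuclear translocation activity above 50% at 5 µM, with a well cell count of 50 or more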;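 note: per-cell ratio of nuclear to cytoplasmic median beta-catenin stain intensity; plate controls were DMSO negative control for no effect and GSK-3 inhibitor IX positive control for full effect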
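Test system: human HeLa cells, native beta-catenin. Compound dosing: 5 µM primary single dose, 0.1% DMSO, 0.02–20 µM confirmation series. Incubation: compound exposure 24 h at 37°C. Detection: beta-catenin immunostaining with DAPI counterstain, 20x imaging, 6 fields/well. Read-out basis: Nuclear/cytoplasmic beta-catenin signal ratio, % activation.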
MT stabilize HCS: microtubule stabilization, imaging screen | HeLa tubulin immunostaining HCS, 24 h; share of cells brighter than vehicle mean+2SD | % tubulin-high responders, % at 10 µM | 200,000 compounds, 0.83% hits;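 active = plate Z-score above 3 for both tubulin-high and condensed-nucleus cell shares, with cell loss under 80%, at 10 µM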;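 note: anti alpha tubulin signal scored within the nucleus-defined area of each cell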
CHOP inh: blocks CHOP induction under ER stress | inhibition, % at 10 µM | CHO-K1 CHOP-promoter luciferase, tunicamycin-induced, 15-18 h | 220,000 compounds, 3.8% hits | AID 2732;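 active = compounds that reduced the stress-induced luciferase reporter signal by more than about 70% of percent inhibition, limit read from the data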;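 note: 0% = tunicamycin plus vehicle and 100% = wells without tunicamycin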
Lmaj promast: reduces viability of Leishmania major promastigotes | inhibition, % at 10 µM | 200,000 compounds, 9% hits | AID 1063 | resazurin fluorescence viability; in the data active = inhibition above about 50%;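 note: promastigotes grown with compound for 44 hours at 28 °C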
Autophagy HCS: alters autophagy in cells | MEF GFP-LC3 puncta imaging; test concentration mostly 10 µM | calls only at 10 µM (by protocol) | 190,000 compounds, 0.98% hits;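 active = percentage of spot-positive cells more than 3 SD above its plate mean, without a fluorescence outlier flag or 80% toxicity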;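 note: spot-positive cell cutoff set from DMSO-treated cells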
Dynein cargo inh: dynein cargo transport inhibition; 3617.4 mouse cells, GR-EGFP nuclear translocation imaging; test concentration mostly 20 µM; stimulated with dexamethasone, 1 µM; active compounds read low; z-score, hits read low; 220,000 compounds, 0.47% hits; AID 1381;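 active = plate z-score of nuclear minus cytoplasmic receptor signal below a set negative limit, without overly bright fluorescence or cell loss, cut at about -3.5 in these data, passing the limit was not always enough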;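 note: z-score of nuclear minus cytoplasmic ring GR-EGFP intensity difference per well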
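Medium: Induction medium lacking tetracycline, stripped serum | Probe or stimulus: 1.0 µM final dexamethasone stimulus | Schedule: 48 h induction, then 1 h compound, then 30 min agonist, 37 °C | Signal: Automated 10x imaging of fixed Hoechst-stained cells | Evaluation: Per-cell GR-EGFP intensity, nucleus versus surrounding cytoplasmic ring, well-averaged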
Numbers without * were called inactive; i = inactive; x = not tested or not shown; + = active, no number. Hits are enriched below; roughly 12% of the tested compounds scored in any of these assays.

SMILES | bCat nuc transl | MT stabilize HCS | CHOP inh | Lmaj promast | Autophagy HCS | Dynein cargo inh
O=C1C2C3C=CC(c4ccccc4)(C2C(=O)N1c1cccc(Cl)c1)C1C(=O)N(c2cccc(Cl)c2)C(=O)C31 (stereo unspecified) | -1.4 | 3.0 | 12.0 | 68.0* | i | -0.139
O=S1(=O)N=C(N(CCO)/N=C/C=C/c2ccccc2)c2ccccc21 | x | 3.6 | 9.5 | 53.1* | i | -0.708
CCN(CC)c1cccc(OC2=NS(=O)(=O)c3ccccc32)c1 | 1.5 | 4.9 | 81.2* | 80.1* | i | 1.15
CCOc1ccc2nc(SCC(=O)NCc3ccco3)sc2c1 | -3.0 | 4.9 | 26.0 | 0.8 | i | 0.0713
COc1cccc(NC(=O)CN(C)C(C)C(=O)Nc2cc([N+](=O)[O-])ccc2Cl)c1 (stereo unspecified) | 0.2 | 7.4 | 19.3 | 31.9 | i | 1.76
CCN(CC(O)CON=C1c2ccccc2-c2ccccc21)S(=O)(=O)c1ccc(C)cc1 (stereo unspecified) | 3.8 | 1.5 | 61.3 | 100.0* | i | -0.384
Cc1nonc1OCCNc1ccc([N+](=O)[O-])cc1 | 0.4 | 7.5 | 8.4 | -7.0 | i | 0.291
COCCNC(=S)N1CCN(C/C=C/c2ccccc2)CC1 | -1.3 | 4.9 | 15.5 | 1.4 | i | 0.109
O=C(NNC1CC(=O)N(c2cccc(Cl)c2)C1=O)c1cccs1 (stereo unspecified) | 1.2 | 1.5 | 50.6 | 63.3* | i | -0.872
CC(NCc1ccc(N(C)C)cc1)C1CC2CCC1C2 (stereo unspecified) | x | 1.4 | 22.7 | 97.9* | i | -0.581
CC(C)(C)c1ccc(C(=O)CC(=O)c2cc(Cl)ccc2O)cc1 | 0.6 | 1.0 | 47.3 | 99.1* | i | -0.433
COc1ccc(/C=C/C(=O)c2c(C)nc3ccccn23)cc1 | 0.8 | 8.9 | -54.0 | 33.4 | i | 0.658
CC1/C(=N/O)CC(c2ccccc2)N(C)C1c1ccccc1 (stereo unspecified) | -1.7 | 1.7 | 93.4* | 7.1 | i | 0.939
O=C(Cn1cnc2sc(-c3ccccc3)cc2c1=O)NCCc1ccccc1 | x | 1.7 | 73.2* | -5.9 | i | -0.719
CC12CCC(c3c(C(=O)Nc4nccs4)nn(-c4ccccc4)c31)C2(C)C (stereo unspecified) | -5.8 | 4.7 | 64.0 | 100.0* | i | -0.977
OCCC1CN(Cc2nc(-c3ccc(F)cc3)cs2)CCN1CCc1ccccc1 (stereo unspecified) | 3.8 | 3.4 | 23.6 | 84.8* | i | -1.13
C/C(CC(=O)NCc1ccco1)=N\NC(=O)COc1ccc(Cl)cc1Cl | 59.3* | 5.1 | 2.4 | -6.2 | i | 0.298
CC1(C)SC2[C@H](NC(=O)C(NC(=O)N3CCNC3=O)c3ccccc3)C(=O)N2C1C(=O)O (stereo partly specified) | x | 2.9 | 0.2 | 1.4 | i | 0.222
CCCc1nc(SCC(=O)N2CCC(Cc3ccccc3)CC2)c2c(=O)n(C)c(=O)n(C)c2n1 | -2.4 | 3.4 | 65.3 | 9.5 | x | -0.249
Cc1ccc(C(=O)NC(=S)Nc2ccc(NC(=O)c3cccc(Cl)c3)cc2)cc1 | -0.4 | 3.0 | 45.0 | -2.8 | i | -0.279
Cn1cc(CN2CCCC(C(=O)c3ccc(-c4ccccc4)cc3)C2)cn1 (stereo unspecified) | -2.3 | 0.8 | 35.5 | 90.5* | i | -0.804
Cc1cccc(NC(=O)Cn2c(O)c(N=NC(=O)c3ccncc3)c3ccccc32)c1 | 0.2 | 2.8 | 83.9* | 1.4 | i | -1.17
Cc1cccc(/C=N/NC(=O)Cn2nnnc2N)n1 | -1.0 | x | -8.5 | x | x | 0.21
COc1ccc(C2C=C(c3ccc(C)cc3)Nc3ncnn32)cc1 (stereo unspecified) | -3.9 | 4.9 | -9.7 | 2.4 | i | 3.34
CCc1ccc(NC(=O)c2ccc(F)c(S(=O)(=O)NCC3COc4ccccc4O3)c2)cc1 (stereo unspecified) | -1.0 | 3.3 | 78.5* | 4.2 | i | -0.34
SMILES | bCat nuc transl | MT stabilize HCS | CHOP inh | Lmaj promast | Autophagy HCS | Dynein cargo inh
O=C(Nc1ccc(N2C(=O)CCC2=O)cc1Cl)c1cccs1 | -0.6 | 3.9 | 9.1 | -5.2 | i | -0.87
Cc1noc(C)c1C(=O)Nc1nc(C23CC4CC(CC(C4)C2)C3)cs1 | 0.6 | 2.6 | 83.1* | -6.0 | i | -1.06
O=C(c1ccc2c3c(cccc13)CC2)C1CCCN(Cc2ccc(OCCO)cc2)C1 (stereo unspecified) | -0.1 | 3.2 | 26.9 | 88.0* | i | -0.843
O=S(=O)(c1cc(Cl)cc(Cl)c1)N1CCCC1c1nc2ccccc2s1 (stereo unspecified) | -3.5 | 0.3 | 70.2* | -3.5 | i | -0.757
Cc1ccc(CS(=O)(=O)Cc2ccc(C(=O)NCc3ccco3)o2)cc1 | 0.2 | 1.8 | -19.5 | -7.7 | i | -0.822
C/C(CC(=O)Nc1ccc(OCc2ccccc2)cc1)=N\NC(=O)C(=O)Nc1cccc(C)c1 | -1.6 | 2.8 | 93.9* | 13.2 | i | 1.36
CN(C)CCCN(C(=O)CCc1ccccc1)c1nc2ccc(Cl)cc2s1 | 0.8 | 7.2 | 42.6 | 87.5* | i | 0.474
Cc1nc2ccc([N+](=O)[O-])cc2[nH]1 | 0.6 | 2.2 | -14.9 | 1.6 | i | 0.9
Cc1ccc(C2CC2c2n[nH]c(=S)n2-c2cccc(C)c2)cc1 (stereo unspecified) | -0.5 | 1.4 | 18.7 | -2.7 | i | -0.738
Cc1cccc(N2CCN(CC(=O)Nc3nccs3)CC2)c1C | x | 2.3 | 9.7 | 4.8 | i | -0.491
COc1ccccc1NS(=O)(=O)c1cccc(NC(=O)Nc2ccccc2)c1 | -1.7 | 5.7 | 41.0 | 99.3* | i | -0.676
CCC(C(=O)OCC(=O)Nc1ccc(Cl)c(S(=O)(=O)N(C)C)c1)c1ccccc1 (stereo unspecified) | -1.4 | 1.2 | 65.5 | 61.5* | i | -0.0853
CCN(c1cccc(C(F)(F)F)c1)S(=O)(=O)c1ccc2c(c1)CCN2C(C)=O | -2.6 | 7.4 | 28.2 | 60.3* | i | 0.0576
COc1ccc(CCN(CC(=O)NC2CCCC2)C(=O)Cn2nnc(-c3ccc(C)o3)n2)cc1OC | -5.1 | 0.9 | -1.8 | -4.6 | i | -0.627
CCCn1c(CCC(=O)Nc2ccccc2Cc2ccccc2)nc2cc(S(=O)(=O)N3CCOCC3)ccc21 | x | 4.4 | 28.8 | 21.6 | i | -0.545
O=C(O)c1ccc(N/N=C/C2=Cc3ccccc3OC2)cc1 | 1.4 | x | -43.3 | x | x | 0.0404
CC(=N\Nc1ccc(Cl)cc1)/C(=N/O)C(=O)Nc1ccccc1 | 4.6 | 1.0 | 5.1 | 17.9 | i | -0.0456
CCCCCn1c2c(c(=N)c3ccccc31)CCC2 | 1.3 | x | -0.5 | x | x | -0.829
COc1ccc(Cn2c(C3CCCCC3)nc3c(c(=O)c4ccccc4n3C)c2=O)cc1 | 0.6 | x | 4.7 | x | x | 0.25
CC1SC(C)C(=O)N(CC(=O)NCc2ccc(F)cc2)C1=O (stereo unspecified) | -2.2 | 4.5 | 9.7 | -4.1 | i | 0.801
CC(C)(C)c1nnc(NC(=O)c2cccnc2)s1 | 0.7 | 2.7 | -13.1 | -4.8 | i | -0.685
Nc1nc(N)c(Cc2ccc(Cl)cc2Cl)c(N)n1 | 2.7 | 8.6 | 6.6 | 63.7* | i | -0.0962
COc1cccc(Oc2cncnc2-c2ccc(OC)cc2O)c1 | 0.8 | 5.7 | 14.4 | 93.2* | i | -0.367

Bioassay records: PubChem, several laboratories
